Each compound was assayed against T1, Integrin alpha-V/beta-3 (Homo sapiens, UniProt P05106+P06756) (assay: Inhibitory activity against beta-3-transfected 293 cells using alpha-V beta-3 antagonism assay).
Type: functional, cell-based, HEK293
Procedure, shortened: (§1)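 Fibrinogen-coated plates were blocked with BSA in PBS. HEK293 cells expressing human β3 subunit were preincubated 15 min at 37 °C with or without compound, then allowed to adhere for 60 min. Nonadherent cells were washed off with PBS, adherent cells lysed, and β-galactosidase activity read. IC50 was derived from standard curves and reported ± SEM.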

T1 sequence (P05106 27-788 limits assumed): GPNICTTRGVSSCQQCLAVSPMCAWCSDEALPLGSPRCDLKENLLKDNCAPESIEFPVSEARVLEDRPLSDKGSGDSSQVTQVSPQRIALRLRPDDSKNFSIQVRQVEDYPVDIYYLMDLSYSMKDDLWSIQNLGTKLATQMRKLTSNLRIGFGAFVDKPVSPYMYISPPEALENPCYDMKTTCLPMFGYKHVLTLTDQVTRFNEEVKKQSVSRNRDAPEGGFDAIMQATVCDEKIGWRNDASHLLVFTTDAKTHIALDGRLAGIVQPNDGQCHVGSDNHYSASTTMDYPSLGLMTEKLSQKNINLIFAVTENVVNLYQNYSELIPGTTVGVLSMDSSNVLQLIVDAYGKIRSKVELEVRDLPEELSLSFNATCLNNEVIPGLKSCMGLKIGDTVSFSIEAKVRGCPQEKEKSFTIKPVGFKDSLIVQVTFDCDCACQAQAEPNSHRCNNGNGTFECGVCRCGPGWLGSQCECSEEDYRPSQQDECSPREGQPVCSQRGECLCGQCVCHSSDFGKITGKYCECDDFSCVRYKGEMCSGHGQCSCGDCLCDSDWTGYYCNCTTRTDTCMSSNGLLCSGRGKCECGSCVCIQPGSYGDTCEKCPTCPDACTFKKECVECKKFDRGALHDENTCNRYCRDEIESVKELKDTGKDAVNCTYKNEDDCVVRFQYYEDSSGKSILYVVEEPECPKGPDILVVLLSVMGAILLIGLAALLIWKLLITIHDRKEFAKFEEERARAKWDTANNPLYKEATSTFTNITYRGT
T1 sequence (P06756 31-889 limits assumed): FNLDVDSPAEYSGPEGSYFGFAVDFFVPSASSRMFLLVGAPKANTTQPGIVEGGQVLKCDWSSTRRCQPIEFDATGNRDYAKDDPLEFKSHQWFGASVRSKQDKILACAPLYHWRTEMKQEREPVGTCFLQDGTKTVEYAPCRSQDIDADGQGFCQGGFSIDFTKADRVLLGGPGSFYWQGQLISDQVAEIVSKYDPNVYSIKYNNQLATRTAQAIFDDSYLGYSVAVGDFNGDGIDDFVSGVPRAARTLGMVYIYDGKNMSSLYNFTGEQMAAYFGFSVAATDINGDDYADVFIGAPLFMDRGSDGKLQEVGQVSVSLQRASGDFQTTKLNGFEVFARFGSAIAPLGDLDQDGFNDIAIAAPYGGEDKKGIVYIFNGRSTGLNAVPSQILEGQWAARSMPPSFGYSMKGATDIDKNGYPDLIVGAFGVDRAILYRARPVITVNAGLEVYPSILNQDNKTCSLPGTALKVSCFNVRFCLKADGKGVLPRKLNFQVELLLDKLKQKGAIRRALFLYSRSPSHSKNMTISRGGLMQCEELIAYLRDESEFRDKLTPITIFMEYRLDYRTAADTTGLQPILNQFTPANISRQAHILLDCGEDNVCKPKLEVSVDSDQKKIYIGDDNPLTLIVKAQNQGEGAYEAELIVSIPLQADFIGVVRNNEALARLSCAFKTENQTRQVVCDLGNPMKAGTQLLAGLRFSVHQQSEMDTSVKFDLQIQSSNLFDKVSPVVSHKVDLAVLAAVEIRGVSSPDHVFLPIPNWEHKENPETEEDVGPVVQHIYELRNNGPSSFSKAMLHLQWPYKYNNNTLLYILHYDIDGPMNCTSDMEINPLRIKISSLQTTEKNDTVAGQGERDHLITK
T1 sequence (P06756 891-1048 limits assumed): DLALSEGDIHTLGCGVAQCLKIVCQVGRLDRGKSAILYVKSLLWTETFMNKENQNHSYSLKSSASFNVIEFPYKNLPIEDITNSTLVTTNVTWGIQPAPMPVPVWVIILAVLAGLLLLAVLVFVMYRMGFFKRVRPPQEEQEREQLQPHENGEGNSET

Compared with `Cc1cc(C)c(S(=O)(=O)N[C@@H](CC(=O)Nc2ccc3c(cnn3CCCNc3ccccn3)c2)C(=O)O)c(C)c1`, `Cc1cc(C)c(S(=O)(=O)N[C@@H](CNC(=O)c2ccc3c(cnn3CCCNc3ccccn3)c2)C(=O)O)c(C)c1` is 18-fold lower in IC50: 840 nM for the first, 48 nM for the second.

Going from `CC(C)CCC(=O)N[C@@H](CNC(=O)c1ccc2c(cnn2CCCNc2ccccn2)c1)C(=O)O` to `CC(C)COC(=O)N[C@@H](CNC(=O)c1ccc2c(cnn2CCCNc2ccccn2)c1)C(=O)O`, the IC50 falls from over 1000 nM to 240 nM.

Compared with `O=C(NC[C@H](NS(=O)(=O)c1ccc2ccccc2c1)C(=O)O)c1ccc2c(cnn2CCCNc2ncc[nH]2)c1`, `O=C(NC[C@H](NS(=O)(=O)c1cccc2ccccc12)C(=O)O)c1ccc2c(cnn2CCCNc2ncc[nH]2)c1` is 2.8-fold higher in IC50: 4.7 nM for the first, 13 nM for the second. The first is the more potent here.

`O=C(NC[C@H](NS(=O)(=O)c1ccc(Cl)c(Cl)c1)C(=O)O)c1ccc2c(cnn2CCCNc2ncc[nH]2)c1` and `O=C(NC[C@H](NS(=O)(=O)c1c(Cl)cccc1Cl)C(=O)O)c1ccc2c(cnn2CCCNc2ncc[nH]2)c1` are within 1.5-fold of each other in IC50: 10 nM for the first, 8.5 nM for the second.

First: Cc1cc(C)c(S(=O)(=O)N[C@@H](CNC(=O)c2ccc3c(cnn3CCCNc3cc[nH]n3)c2)C(=O)O)c(C)c1
Second: Cc1cc(C)c(S(=O)(=O)N[C@H](CNC(=O)c2ccc3c(cnn3CCCNc3ncc[nH]3)c2)C(=O)O)c(C)c1
The IC50 of the first is higher: over 1000 nM for the first, 290 nM for the second. The second is the more potent here.

`O=C(O)CCNC(=O)c1ccc2c(cnn2CCCNc2ccccn2)c1` and `O=C(O)CCNC(=O)c1ccc2c(cnn2CCCNc2ncc[nH]2)c1` cannot be ordered by IC50: over 1000 nM for the first, over 1000 nM for the second.

First: Cc1cc(C)c(S(=O)(=O)N[C@@H](CN(C)C(=O)c2ccc3c(cnn3CCCNc3ccccn3)c2)C(=O)O)c(C)c1
Second: Cc1cc(C)c(NS(=O)(=O)N[C@@H](CNC(=O)c2ccc3c(cnn3CCCNc3ccccn3)c2)C(=O)O)c(C)c1
The IC50 of the first is higher: over 1000 nM for the first, 360 nM for the second.

First: CC(C)(C)c1ccc(S(=O)(=O)N[C@@H](CNC(=O)c2ccc3c(cnn3CCCNc3ncc[nH]3)c2)C(=O)O)cc1
Second: Cc1ccc(S(=O)(=O)N[C@@H](CNC(=O)c2ccc3c(cnn3CCCNc3ncc[nH]3)c2)C(=O)O)cc1
The IC50 of the first is 7.5-fold higher: 120 nM for the first, 16 nM for the second. The second is the more potent here.

Compared with `O=C(N[C@@H](CNC(=O)c1ccc2c(cnn2CCCNc2ccccn2)c1)C(=O)O)OCc1ccccc1`, `O=C(NCc1ccccc1)N[C@@H](CNC(=O)c1ccc2c(cnn2CCCNc2ccccn2)c1)C(=O)O` is higher in IC50: 300 nM for the first, over 1000 nM for the second. The first is the more potent here.

Compared with `O=C(N[C@@H](CNC(=O)c1ccc2c(cnn2CCCNc2ncc[nH]2)c1)C(=O)O)OCc1ccccc1`, `O=C(NC[C@H](NS(=O)(=O)c1ccccc1)C(=O)O)c1ccc2c(cnn2CCCNc2ncc[nH]2)c1` is 1.7-fold lower in IC50: 74 nM for the first, 44 nM for the second. The second is the more potent here.

First: O=C(NC[C@H](NS(=O)(=O)c1ccccc1)C(=O)O)c1ccc2c(cnn2CCCNc2ccccn2)c1
Second: O=C(NC[C@H](NS(=O)(=O)Cc1ccccc1)C(=O)O)c1ccc2c(cnn2CCCNc2ccccn2)c1
The IC50 of the first is lower: 120 nM for the first, over 1000 nM for the second. The first is the more potent here.

First: CC(=O)Nc1ccc(S(=O)(=O)N[C@@H](CNC(=O)c2ccc3c(cnn3CCCNc3ncc[nH]3)c2)C(=O)O)cc1
Second: O=C(NC[C@H](NS(=O)(=O)c1ccc(Cl)cc1)C(=O)O)c1ccc2c(cnn2CCCNc2ncc[nH]2)c1
The IC50 of the first is 15-fold higher: 150 nM for the first, 10 nM for the second.

First: CC(C)CNS(=O)(=O)N[C@@H](CNC(=O)c1ccc2c(cnn2CCCNc2ccccn2)c1)C(=O)O
Second: CCCCS(=O)(=O)N[C@@H](CNC(=O)c1ccc2c(cnn2CCCNc2ccccn2)c1)C(=O)O
The IC50 of the first is higher: over 1000 nM for the first, 360 nM for the second.

Going from `O=C(NC[C@H](NS(=O)(=O)NCc1ccccc1)C(=O)O)c1ccc2c(cnn2CCCNc2ccccn2)c1` to `O=C(NC[C@H](NS(=O)(=O)Nc1ccccc1)C(=O)O)c1ccc2c(cnn2CCCNc2ccccn2)c1`, the IC50 falls from 600 nM to 170 nM (3.5-fold).

`O=C(Nc1ccccc1)N[C@@H](CNC(=O)c1ccc2c(cnn2CCCNc2ccccn2)c1)C(=O)O` and `O=C(CCc1ccccc1)N[C@@H](CNC(=O)c1ccc2c(cnn2CCCNc2ccccn2)c1)C(=O)O` cannot be ordered by IC50: over 1000 nM for the first, over 1000 nM for the second.

Going from `COc1ccc(S(=O)(=O)N[C@@H](CNC(=O)c2ccc3c(cnn3CCCNc3ncc[nH]3)c2)C(=O)O)cc1` to `O=C(NC[C@H](NS(=O)(=O)c1ccc(C(F)(F)F)cc1)C(=O)O)c1ccc2c(cnn2CCCNc2ncc[nH]2)c1`, the IC50 rises from 26 nM to 52 nM (2-fold). The first is the more potent here.

Compared with `Cc1cc(C)c(S(=O)(=O)NCCNC(=O)c2ccc3c(cnn3CCCNc3ncc[nH]3)c2)c(C)c1`, `Cc1cc(C)c(S(=O)(=O)N[C@@H](CNC(=O)c2ccc3c(cnn3CCCNc3ncc[nH]3)c2)C(=O)O)c(C)c1` is lower in IC50: over 1000 nM for the first, 2.3 nM for the second.

Compared with `O=C(NC[C@H](NS(=O)(=O)c1ccc(-c2ccccc2)cc1)C(=O)O)c1ccc2c(cnn2CCCNc2ncc[nH]2)c1`, `Cc1cc(-c2ccccc2)cc(C)c1S(=O)(=O)N[C@@H](CNC(=O)c1ccc2c(cnn2CCCNc2ncc[nH]2)c1)C(=O)O` is 7.1-fold lower in IC50: 35 nM for the first, 4.9 nM for the second.

`O=C(O)C[C@H](NC(=O)c1ccc2c(cnn2CCCNc2ccccn2)c1)C(=O)NCCc1ccccc1` and `Cc1cc(C)c(NC(=O)[C@H](CC(=O)O)NC(=O)c2ccc3c(cnn3CCCNc3ccccn3)c2)c(C)c1` cannot be ordered by IC50: over 1000 nM for the first, over 1000 nM for the second.

Going from `Cc1cc(C)c(S(=O)(=O)N[C@@H](CNC(=O)c2ccc3c(cnn3CCC(=O)Nc3ncc[nH]3)c2)C(=O)O)c(C)c1` to `Cc1cccc(C)c1S(=O)(=O)N[C@@H](CNC(=O)c1ccc2c(cnn2CCCNc2ncc[nH]2)c1)C(=O)O`, the IC50 falls from 56 nM to 10 nM (5.6-fold). The second is the more potent here.

These compounds were tested against Integrin alpha-IIb/beta-3 (Homo sapiens, UniProt P05106+P08514) (assay: Inhibition of aggregation of human gel-purified platelets (GPIIbIIIa GPP)).
Type: functional
Procedure, shortened: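 Human platelets from healthy-volunteer platelet-rich plasma were gel-purified on sepharose and used at 2×10^8 platelets/mL with 1 mM CaCl2 and 1 mg/mL fibrinogen. Aggregation was measured with or without compound at several concentrations and IC50 calculated. Values are single determinations.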

Integrin alpha-IIb/beta-3, sequence (P05106 27-788 limits assumed): as the sequence (P05106 27-788 limits assumed) above
Integrin alpha-IIb/beta-3, sequence (P08514 32-887 limits assumed): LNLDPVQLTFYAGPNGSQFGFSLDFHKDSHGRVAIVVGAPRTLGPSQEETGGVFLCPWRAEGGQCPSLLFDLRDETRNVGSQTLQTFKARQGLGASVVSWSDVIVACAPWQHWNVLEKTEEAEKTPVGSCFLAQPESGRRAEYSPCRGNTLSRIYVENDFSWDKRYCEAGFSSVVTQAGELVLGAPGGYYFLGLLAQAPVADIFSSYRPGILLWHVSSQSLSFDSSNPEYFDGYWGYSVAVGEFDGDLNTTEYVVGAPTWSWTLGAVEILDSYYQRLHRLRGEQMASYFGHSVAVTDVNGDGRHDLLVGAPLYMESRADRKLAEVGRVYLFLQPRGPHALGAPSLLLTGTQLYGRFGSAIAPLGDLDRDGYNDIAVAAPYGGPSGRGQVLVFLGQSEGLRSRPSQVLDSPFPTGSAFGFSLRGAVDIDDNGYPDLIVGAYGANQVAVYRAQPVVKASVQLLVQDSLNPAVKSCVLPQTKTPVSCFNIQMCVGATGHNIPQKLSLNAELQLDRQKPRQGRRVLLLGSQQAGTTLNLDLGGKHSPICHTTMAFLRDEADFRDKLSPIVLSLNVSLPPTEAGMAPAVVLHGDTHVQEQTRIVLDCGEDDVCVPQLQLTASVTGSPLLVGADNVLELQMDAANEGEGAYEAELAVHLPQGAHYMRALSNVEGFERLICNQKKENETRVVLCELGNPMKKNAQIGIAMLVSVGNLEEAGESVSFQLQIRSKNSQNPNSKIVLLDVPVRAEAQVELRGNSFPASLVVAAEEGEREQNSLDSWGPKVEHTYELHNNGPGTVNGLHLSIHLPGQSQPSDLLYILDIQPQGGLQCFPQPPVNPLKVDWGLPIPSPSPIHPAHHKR
Integrin alpha-IIb/beta-3, sequence (P08514 891-1039 limits assumed): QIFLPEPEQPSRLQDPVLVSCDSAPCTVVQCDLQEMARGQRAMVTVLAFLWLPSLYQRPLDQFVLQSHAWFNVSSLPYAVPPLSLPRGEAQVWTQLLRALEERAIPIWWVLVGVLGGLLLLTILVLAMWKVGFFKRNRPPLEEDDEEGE

Work on `Cc1cc(C)c(S(=O)(=O)N[C@@H](CNC(=O)C2=NOC(CCCC(=O)Nc3ncc[nH]3)C2)C(=O)O)c(C)c1` (some centres undefined) yielded an IC50 of 61 µM.

What follows are compounds tested against T1, Integrin alpha-V/beta-3 (assay: Inhibition of adhesion of integrin beta-3-transfected HEK293 cells to fibrinogen).
Type: functional, cell-based
Procedure, shortened: as §1

In order of rising IC50:
1. Cc1cc(C)c(S(=O)(=O)N[C@@H](CNC(=O)c2ccc3c(cnn3CCCNC3=NCCCN3)c2)C(=O)O)c(C)c1  28 nM
2. Cc1cc(C)c(S(=O)(=O)N[C@@H](CNC(=O)c2ccc3c(cnn3CCCNC3=NCCN3)c2)C(=O)O)c(C)c1  70 nM

What follows are compounds tested against T1, Integrin alpha-V/beta-3 (assay: Inhibition of Vitronectin receptor (alpha V beta 3) binding).
Type: protein-complex assay

First: Cc1cc(C)c(S(=O)(=O)N[C@@H](CNC(=O)c2cccc3c2cnn3CCCNc2ncc[nH]2)C(=O)O)c(C)c1
Second: O=C(N[C@@H](CNC(=O)c1cccc2c1cnn2CCCNC1=NCCN1)C(=O)O)OCc1ccccc1
The IC50 of the first is lower: under 0.1 nM for the first, 7.3 nM for the second. The first is the more potent here.

Compared with `O=C(N[C@@H](CNC(=O)c1ccc2c(cnn2CCNC2=NCCN2)c1)C(=O)O)OCc1ccccc1`, `O=C(N[C@@H](CNC(=O)c1ccc2c(cnn2CCCNC2=NCCN2)c1)C(=O)O)OCc1ccccc1` is 13-fold lower in IC50: 51 nM for the first, 3.8 nM for the second. The second is the more potent here.

Compared with `O=C(N[C@@H](CNC(=O)c1ccc2nn(CCCNC3=NCCN3)cc2c1)C(=O)O)OCc1ccccc1`, `O=C(N[C@H](CNC(=O)c1ccc2cn(CCCNC3=NCCN3)nc2c1)C(=O)O)OCc1ccccc1` is 2.2-fold lower in IC50: 55 nM for the first, 25 nM for the second. The second is the more potent here.

Going from `O=C(N[C@H](CNC(=O)c1ccc2cnn(CCCNC3=NCCN3)c2c1)C(=O)O)OCc1ccccc1` to `O=C(N[C@@H](CNC(=O)c1ccc2c(cnn2CCCCNC2=NCCN2)c1)C(=O)O)OCc1ccccc1`, the IC50 falls from 1500 nM to 250 nM (6-fold). The second is the more potent here.

The compounds below were run against T1, Integrin alpha-V/beta-3 (assay: Inhibitory activity against beta-3-transfected 293 cells using alphaV-beta3 antagonism assay).
Type: functional, cell-based, HEK293
Procedure, shortened: as §1

Compared with `Cc1cc(C)c(S(=O)(=O)N[C@@H](CNC(=O)c2cccc3c2cnn3CCCNc2ncc[nH]2)C(=O)O)c(C)c1`, `O=C(N[C@@H](CNC(=O)c1cccc2c1cnn2CCCNC1=NCCN1)C(=O)O)OCc1ccccc1` is higher in IC50: 25 nM for the first, over 1000 nM for the second.

First: O=C(N[C@@H](CNC(=O)c1ccc2c(cnn2CCNC2=NCCN2)c1)C(=O)O)OCc1ccccc1
Second: O=C(N[C@@H](CNC(=O)c1ccc2c(cnn2CCCNC2=NCCN2)c1)C(=O)O)OCc1ccccc1
The IC50 of the first is higher: over 1000 nM for the first, 460 nM for the second. The second is the more potent here.

`O=C(N[C@@H](CNC(=O)c1ccc2nn(CCCNC3=NCCN3)cc2c1)C(=O)O)OCc1ccccc1` and `O=C(N[C@H](CNC(=O)c1ccc2cn(CCCNC3=NCCN3)nc2c1)C(=O)O)OCc1ccccc1` cannot be ordered by IC50: over 1000 nM for the first, over 1000 nM for the second.

`O=C(N[C@H](CNC(=O)c1ccc2cnn(CCCNC3=NCCN3)c2c1)C(=O)O)OCc1ccccc1` and `O=C(N[C@@H](CNC(=O)c1ccc2c(cnn2CCCCNC2=NCCN2)c1)C(=O)O)OCc1ccccc1` cannot be ordered by IC50: over 1000 nM for the first, over 1000 nM for the second.

— ChEMBL document CHEMBL1133174, “Disubstituted indazoles as potent antagonists of the integrin alpha(v)beta(3)” (J Med Chem, 2000)
